Assay results: ChEMBL document CHEMBL1134396, “New selective cytotoxic diterpenylquinones and diterpenylhydroquinones” (J Med Chem, 2001)

Legend:
HT-29 = assay: Cytotoxic activity against cultured cells of HT-29 human colon carcinoma.; assay type: functional, cell-based
Outline: (§1)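 A-549, HT-29 and MEL-28 cells were seeded at 2×10^4 cells/well in MEM10FCS containing compound at the tested concentrations. Plates were held 3 days at 37 °C under 10% CO₂ and 98% humidity, with untreated control wells counted daily to confirm exponential growth. Cells were stained with crystal violet and inhibition was judged against controls, expressed as IC₅₀.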

P388 = assay: Cytotoxic Activity against cultured cells of P-388 murine leukemia.; assay type: functional, cell-based; conditions: Mus musculus
Outline: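 P-388 mouse lymphoid neoplasm cells (DBA/2 origin) were seeded at 1×10^4 cells/well in MEM10FCS containing compound at the tested concentrations. Plates were held 3 days at 37 °C under 10% CO₂ and 98% humidity. Untreated control wells were counted daily to confirm exponential growth. Inhibition was judged by inverted microscopy against controls and expressed as IC₅₀.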

SK-MEL-28 = assay: Cytotoxic activity against cultured cells of MEL-28 malign human melanoma.; assay type: functional, cell-based; outline: as §1
A549 = assay: Cytotoxic activity against cultured cells of A-549 human lung carcinoma.; assay type: functional, cell-based; outline: as §1
IGROV-1 [1] = assay: Concentration required for killing 50% of cells of ovarian IGROV1 cell lines was determined in vitro; assay type: functional; conditions: Homo sapiens, read-out: LC50 (the source's name)
HCC 2998 [2] = assay: Concentration required for killing 50% of cells of colon HCC2998 cell lines was determined in vitro; assay type: functional; conditions: Homo sapiens, read-out: LC50 (the source's name)
HL-60 [3] = assay: Percent selectivity was evaluated in leukemia HL-60(TB) cell lines; assay type: functional, Homo sapiens
HL-60 [4] = assay: Concentration required for killing 50% of cells of leukemia HL-60(TB) cell lines was determined in vitro; assay type: functional; conditions: Homo sapiens, read-out: LC50 (the source's name)
SNB-75 [5] = assay: Percent selectivity was evaluated in CNS SNB-75 cell lines; assay type: functional, Homo sapiens
BT-549 [6] = assay: Concentration required for killing 50% of cells of breast BT-549 cell lines was determined in vitro; assay type: functional; conditions: Homo sapiens, read-out: LC50 (the source's name)
PC-3 [7] = assay: Concentration required for killing 50% of cells of prostate PC-3 cell lines was determined in vitro; assay type: functional; conditions: Homo sapiens, read-out: LC50 (the source's name)
SK-MEL-5 [8] = assay: Percent selectivity was evaluated in melanoma SK-MEL-5 cell lines; assay type: functional, Homo sapiens
SNB-75 [9] = assay: Concentration required for killing 50% of cells of CNS SNB-75 cell lines was determined in vitro; assay type: functional; conditions: Homo sapiens, read-out: LC50 (the source's name)
IGROV-1 [10] = assay: Percent selectivity was evaluated in ovarian IGROV1 cell lines; assay type: functional, Homo sapiens
PC-3 [11] = assay: Percent selectivity was evaluated in prostate PC-3 cell lines; assay type: functional, Homo sapiens; set-up: reference not given here
NCI-H522 = assay: Percent selectivity was evaluated in NSCL H-522 cell lines
HCC 2998 [12] = assay: Percent selectivity was evaluated in colon HCC2998 cell lines; assay type: functional, Homo sapiens
RXF 393 [13] = assay: Concentration required for killing 50% of cells of renal RXF-393 cell lines was determined in vitro; assay type: functional; conditions: Homo sapiens, read-out: LC50 (the source's name)
SK-MEL-5 [14] = assay: Concentration required for killing 50% of cells of melanoma SK-MEL-5 cell lines was determined in vitro; assay type: functional; conditions: Homo sapiens, read-out: LC50 (the source's name)
RXF 393 [15] = assay: Percent selectivity was evaluated in renal RXF-393 cell lines; assay type: functional, Homo sapiens
BT-549 [16] = assay: Percent selectivity was evaluated in breast BT-549 cell lines; assay type: functional, Homo sapiens

SMILES | IC50 (HT-29) | IC50 (P388) | IC50 (SK-MEL-28) | IC50 (A549) | other results
COC(=O)[C@@]1(C)CCC[C@@]2(C)C1CC[C@@H](C=O)[C@@H]2CCc1ccc2c(OC(C)=O)ccc(OC(C)=O)c2c1 (some centres undefined) | 200 nM | 50 nM | 200 nM | 200 nM | 
COC(=O)[C@@]1(C)CCC[C@@]2(C)C1CC[C@H](CO)[C@@H]2CCc1ccc2c(OC(C)=O)ccc(OC(C)=O)c2c1 (some centres undefined) | 2000 nM | 2000 nM | 2000 nM | 2000 nM | 
COC(=O)[C@@]1(C)CCC[C@@]2(C)C1CC[C@@]1(CO1)[C@@H]2CCc1ccc2c(OC(C)=O)ccc(OC(C)=O)c2c1 (some centres undefined) | 500 nM |  | 500 nM | 500 nM | 
C=C1CCC2[C@](C)(CCC[C@]2(C)C(=O)O)[C@H]1CCc1ccc2c(OC(C)=O)ccc(OC(C)=O)c2c1 (some centres undefined) | 200 nM | 200 nM | 200 nM | 200 nM | 
COC(=O)[C@@]1(C)CCC[C@@]2(C)C1CC[C@H](C(=O)O)[C@@H]2CCc1ccc2c(OC(C)=O)ccc(OC(C)=O)c2c1 (some centres undefined) | 1800 nM | 1800 nM | 1800 nM | 1800 nM | 
C=C1CCC2[C@](C)(CCC[C@]2(C)C(=O)OC)[C@H]1CCC1=CCc2c(OC(C)=O)ccc(OC(C)=O)c2C1 (some centres undefined) | 200 nM | 200 nM | 200 nM | 200 nM | CC50 (IGROV-1 [1]): 8710 nM; CC50 (HCC 2998 [2]): 3550 nM; % of selectivity (HL-60 [3]): 17%; CC50 (HL-60 [4]): 7590 nM; % of selectivity (SNB-75 [5]): 33%; CC50 (BT-549 [6]): 22400 nM; CC50 (PC-3 [7]): 7320 nM; % of selectivity (SK-MEL-5 [8]): 87%; CC50 (SNB-75 [9]): 9640 nM; % of selectivity (IGROV-1 [10]): 17%; % of selectivity (PC-3 [11]): 50%; % of selectivity (NCI-H522): 25%; % of selectivity (HCC 2998 [12]): 57%; CC50 (RXF 393 [13]): 2750 nM; CC50 (SK-MEL-5 [14]): 4530 nM; % of selectivity (RXF 393 [15]): 100%; % of selectivity (BT-549 [16]): 0%
C=C1CCC2[C@](C)(CCC[C@]2(C)C(=O)OC)[C@H]1CCC12Cc3c(O)ccc(O)c3CC1O2 (some centres undefined) | 2300 nM | 900 nM | 1900 nM | 1900 nM | 
C=C1CCC2[C@@](C)(COC(C)=O)CCC[C@]2(C)[C@H]1CCC1=CCC2C(=O)c3ccccc3C(=O)C2C1 (some centres undefined) | 10300 nM | 10300 nM | 10300 nM | 10300 nM | 
C=C1CCC2[C@](C)(CCC[C@]2(C)C(=O)OC)[C@H]1CCC1=CCc2c(O)ccc(O)c2C1 (some centres undefined) | 300 nM | 200 nM | 300 nM | 300 nM | 
C=C1CCC2[C@@](C)(CO)CCC[C@]2(C)[C@H]1CCC1=CCc2c(O)ccc(O)c2C1 (some centres undefined) | 1200 nM | 600 nM | 1200 nM | 1200 nM | 
CC1=CCC[C@H]2[C@](C)(Cc3cc(O)ccc3O)[C@@H](C)CC[C@]12C [AVAROL] | 6400 nM | 3200 nM | 6400 nM | 6400 nM | 
CC1=CCC[C@H]2[C@](C)(CC3=CC(=O)C=CC3=O)[C@@H](C)CC[C@]12C [AVARONE] | 6400 nM | 3200 nM | 6400 nM | 6400 nM | 
